Calls of active or inactive are those of the source. No cut-off for these calls is given here.
What was measured:
U-937 = test: Inhibition of [ethanolamine-1-3H]AEA uptake in human U937 cell homogenate preincubated for 20 mins followed by AEA addition measured after 5 mins by scintillation counting method; type: functional, cell-based; conditions: in the assay text read “intact human U937 cells” for “human U937 cell homogenate”
Method in brief: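 Intact U937 cells (0.5 × 10^6) in serum-free medium. Preincubated 20 min at 37 °C with compound at a 10 μM screening concentration, then 5 min at 37 °C with 100 nM AEA plus 0.5 nM [ethanolamine-1-3H]AEA. Stopped on ice and by rapid filtration over GF/C filters presoaked in PBS/0.2% BSA. Washed with ice-cold PBS/1% fatty acid-free BSA, then scintillation counted.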

[1] = molecular target: T1, Fatty-acid amide hydrolase 1 (Homo sapiens, UniProt O00519); test: Inhibition of FAAH in human U937 cell homogenate assessed as decrease in [ethanolamine-1-3H]AEA levels preincubated for 30 mins followed by AEA addition measured after 15 mins by liquid scintillation counting method
T1 sequence (O00519 whole entry): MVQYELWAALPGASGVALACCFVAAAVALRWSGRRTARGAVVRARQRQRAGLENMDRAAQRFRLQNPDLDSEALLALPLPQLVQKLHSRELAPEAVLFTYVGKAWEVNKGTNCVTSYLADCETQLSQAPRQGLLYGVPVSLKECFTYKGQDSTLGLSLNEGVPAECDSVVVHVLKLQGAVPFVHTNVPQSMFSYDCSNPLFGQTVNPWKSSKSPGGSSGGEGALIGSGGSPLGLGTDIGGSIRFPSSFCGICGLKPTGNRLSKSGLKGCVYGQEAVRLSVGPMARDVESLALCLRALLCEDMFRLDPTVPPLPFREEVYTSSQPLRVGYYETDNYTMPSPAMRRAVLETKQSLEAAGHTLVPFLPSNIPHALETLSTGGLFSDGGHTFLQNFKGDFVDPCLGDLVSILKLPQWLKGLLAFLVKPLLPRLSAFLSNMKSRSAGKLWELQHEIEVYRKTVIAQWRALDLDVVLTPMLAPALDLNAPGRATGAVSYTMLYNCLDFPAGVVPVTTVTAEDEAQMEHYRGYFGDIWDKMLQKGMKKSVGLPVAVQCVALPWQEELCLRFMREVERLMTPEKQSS
Method in brief: (§1)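 U937 cell homogenate (100 μg) in 10 mM Tris-HCl, 1 mM EDTA, pH 8, 0.1% fatty acid-free BSA. Compound screened at 10 μM, 30 min at 37 °C. Then 100 nM AEA with 1 nM [ethanolamine-1-3H]AEA tracer added, 15 min at 37 °C. Stopped with ice-cold CHCl3:MeOH (1:1), centrifuged, tritium in aqueous phase counted by liquid scintillation. Data as mean with 95% CI, n = 3.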

Cannabinoid receptor 2 = Cannabinoid receptor 2 (Homo sapiens, UniProt P34972); test: Displacement of [3H]CP55,940 from human CB2 receptor expressed in CHO-K1 cell membranes after 1.5 hrs by liquid scintillation counting assay
Cannabinoid receptor 2, sequence (P34972 whole entry): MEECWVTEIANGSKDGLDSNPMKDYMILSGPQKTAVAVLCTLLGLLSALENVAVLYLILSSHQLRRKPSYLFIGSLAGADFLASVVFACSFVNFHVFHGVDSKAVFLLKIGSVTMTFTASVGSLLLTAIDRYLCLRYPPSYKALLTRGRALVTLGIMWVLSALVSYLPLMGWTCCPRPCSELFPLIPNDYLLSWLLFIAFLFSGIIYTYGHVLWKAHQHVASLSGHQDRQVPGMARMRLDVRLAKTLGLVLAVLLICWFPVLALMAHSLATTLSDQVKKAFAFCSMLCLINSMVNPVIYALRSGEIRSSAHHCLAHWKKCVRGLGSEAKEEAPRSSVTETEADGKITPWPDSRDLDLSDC

[2] = molecular target: T2, Monoglyceride lipase (Homo sapiens) (UniProt Q99685); test: Inhibition of MAGL in human U937 cell homogenate assessed as decrease in [ethanolamine-1-3H]AEA levels up to 10 uM preincubated for 30 mins followed by AEA addition measured after 15 mins by liquid scintillation counting method; method in brief: as §1
T2 sequence (whole entry): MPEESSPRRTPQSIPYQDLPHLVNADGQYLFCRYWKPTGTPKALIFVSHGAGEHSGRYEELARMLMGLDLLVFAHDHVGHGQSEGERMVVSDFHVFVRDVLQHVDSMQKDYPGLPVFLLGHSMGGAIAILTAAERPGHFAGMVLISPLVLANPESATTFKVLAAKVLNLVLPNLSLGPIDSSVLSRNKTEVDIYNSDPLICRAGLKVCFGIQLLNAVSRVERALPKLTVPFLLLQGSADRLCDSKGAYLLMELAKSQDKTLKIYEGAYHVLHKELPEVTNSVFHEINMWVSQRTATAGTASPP

Cannabinoid receptor 1 [3] = molecular target: T3, Cannabinoid receptor 1 (Homo sapiens, UniProt P21554); test: Positive allosteric modulation of human CB1 receptor expressed in CHO-K1 cell membranes assessed as induction of [3H]CP55,940 binding up to 10 uM after 1.5 hrs by liquid scintillation counting assay; type: functional
T3 sequence (P21554 whole entry): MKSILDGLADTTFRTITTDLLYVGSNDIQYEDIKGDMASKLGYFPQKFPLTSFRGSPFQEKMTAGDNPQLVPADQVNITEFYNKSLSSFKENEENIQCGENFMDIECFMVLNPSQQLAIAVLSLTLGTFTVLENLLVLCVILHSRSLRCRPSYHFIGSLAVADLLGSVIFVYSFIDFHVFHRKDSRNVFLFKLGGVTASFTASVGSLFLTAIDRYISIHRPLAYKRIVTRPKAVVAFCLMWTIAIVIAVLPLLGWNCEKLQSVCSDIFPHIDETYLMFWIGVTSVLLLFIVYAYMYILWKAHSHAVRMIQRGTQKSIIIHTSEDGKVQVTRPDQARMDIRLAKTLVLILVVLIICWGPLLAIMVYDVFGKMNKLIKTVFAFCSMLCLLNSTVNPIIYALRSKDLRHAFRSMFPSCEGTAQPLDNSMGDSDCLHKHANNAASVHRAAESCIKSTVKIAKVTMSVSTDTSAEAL

Cannabinoid receptor 1 [4] = molecular target: T3, Cannabinoid receptor 1; test: Positive allosteric modulation of human CB1 receptor expressed in CHO-K1 cell membranes assessed as induction of [3H]CP55,940 binding at 100 uM after 1.5 hrs by liquid scintillation counting assay relative to control; type: functional
Cannabinoid receptor 1 [5] = molecular target: T3, Cannabinoid receptor 1; test: Positive allosteric modulation of human CB1 receptor expressed in CHO-K1 cell membranes assessed as induction of [3H]CP55,940 binding after 1.5 hrs by liquid scintillation counting assay; type: functional
Cannabinoid receptor 1 [6] = molecular target: T3, Cannabinoid receptor 1; test: Negative allosteric modulation of human CB1 receptor expressed in HEK293 cells assessed as inhibition of 33 nM CP55,940-induced SRE transcriptional activity after 5 hrs by luciferase reporter gene assay; type: functional, cell-based
Monoglyceride lipase = molecular target: T4, Monoglyceride lipase (Homo sapiens, UniProt Q99685); test: Inhibition of MAGL in human U937 cell homogenate assessed as decrease in [ethanolamine-1-3H]AEA levels preincubated for 30 mins followed by AEA addition measured after 15 mins by liquid scintillation counting method; method in brief: as §1
T4 sequence (Q99685 whole entry): T2 sequence (whole entry)

[7] = molecular target: T5, Fatty-acid amide hydrolase 1 (Homo sapiens) (UniProt O00519); test: Inhibition of FAAH in human U937 cell homogenate assessed as decrease in [ethanolamine-1-3H]AEA levels up to 10 uM preincubated for 30 mins followed by AEA addition measured after 15 mins by liquid scintillation counting method; method in brief: as §1
T5 sequence (whole entry): T1 sequence (O00519 whole entry)

Row | Structure (SMILES) | IC50 (U-937) [µM] | IC50 [1] [µM] | Ki (Cannabinoid receptor 2) [µM] | inhibition [2] | Activity (Cannabinoid receptor 1 [3]) | Activity (Cannabinoid receptor 1 [4]) [%] | EC50 (Cannabinoid receptor 1 [5]) [µM] | IC50 (Cannabinoid receptor 1 [6]) [µM] | IC50 (Monoglyceride lipase) [µM] | inhibition [7] | Activity (Cannabinoid receptor 1 [5])
1 | O=C(Nc1ccc(Cl)cc1)Nc1cccc(Nc2cccc(N3CCCC3)c2)c1 | > 10 | > 10 | > 100 | inactive |  |  | 13.5 | 9.6 | > 10 | inactive | 
2 | O=C(Nc1ccc(Cl)cc1)Nc1cccc(Nc2cccc(N3CCCC3)n2)c1 | > 10 | > 10 | 52.6 | inactive |  |  |  |  | > 10 | inactive | 

Continued, values first:

Row | IC50 (U-937) [µM] | IC50 [1] [µM] | Ki (Cannabinoid receptor 2) [µM] | inhibition [2] | Activity (Cannabinoid receptor 1 [3]) | Activity (Cannabinoid receptor 1 [4]) [%] | EC50 (Cannabinoid receptor 1 [5]) [µM] | IC50 (Cannabinoid receptor 1 [6]) [µM] | IC50 (Monoglyceride lipase) [µM] | inhibition [7] | Activity (Cannabinoid receptor 1 [5]) | Structure (SMILES)
3 | > 10 | 2.1 | > 10 | inactive |  |  |  |  |  |  |  | O=C(Nc1ccc(Cl)cc1)Nc1cccc(-c2cccc(N3CCCC3)n2)c1
4 | > 10 | > 10 | > 100 | inactive | Active | 10 | > 10 | 1.9 | > 10 | inactive |  | O=C(Cc1ccc(Cl)cc1)Nc1cccc(-c2cccc(N3CCCC3)c2)c1
5 | > 10 | > 10 | 49.8 | inactive |  |  | 0.043 | 0.29 | > 10 | inactive | Dose-dependent effect | O=C(Nc1ccc(Cl)cc1)Nc1cccc(-c2cccc(N3CCCC3)c2)c1
